The full list was thinned out, with hits kept by preference.
hiPSC survival – enhancers of single-cell hiPSC survival, primary screen, ATPlite luminescence; AID 602274, 2012; 100% = ROCK inhibitor wells, 0% = DMSO; survival enhancement, % at 20 µM; 0.044% of 360,000 active; in the data active = survival enhancement above about 18%;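 note: cells exposed to compounds for 16 hours before the ATP read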
H9c2 protect – cardioprotection against H2O2-induced cell death, primary screen, uHTS, H9c2 cells, ATPLite luminescence | protection from H2O2 cell death, % at 20 µM | H9c2 cardiomyocytes, H2O2 injury protection, 2 h | 0.63% of 360,000 active | AID 588492, 2011;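 active = compounds giving at least 50% protection of heart cells from peroxide-induced death in the single-dose screen, raw or plate-pattern-corrected value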;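 note: 0% = DMSO wells with peroxide and 100% = DMSO wells without peroxide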
CHOP UPR activ – activators of apoptotic CHOP UPR arm, primary screen, cell-based, CHO-CHOP luciferase reporter, luminescence, uHTS. 0.34% of 330,000 active. UPR activation; percent of tunicamycin response over DMSO baseline. AID 449763, 2010. activation, % at 10 µM;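 active = at 10 µM dose, activation of 40% or more, normalized to positive control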;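 note: 100% = tunicamycin at 10 µg/mL and 0% = DMSO alone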
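Dosing – one dose, 10 µM in 0.5% DMSO · System – CHO-CHOP cells, stable luciferase reporter of PERK-eIF2a-CHOP signalling · Input – 500 cells/well · Control set – tunicamycin 10 µg/mL final as positive, DMSO-only wells as negative · Timing – 6 h compound treatment, 37 °C · Measure – % activation vs tunicamycin · Technique – luminescence read with Steady-Glo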
CHOP inh – inhibitors of CHOP promoter induction, primary screen, cell-based, unfolded protein response, luciferase reporter; CHO-K1 CHOP-promoter luciferase, tunicamycin-induced, 15-18 h; inhibition, % at 10 µM; 3.8% of 220,000 active;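 active = compounds that reduced the stress-induced luciferase reporter signal by more than about 70% of percent inhibition, limit read from the data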;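 note: 0% = tunicamycin plus vehicle and 100% = wells without tunicamycin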
XBP1 UPR activ – activators of adaptive XBP1 UPR arm, primary screen, cell-based, CHO-XBP1 luciferase reporter, luminescence, uHTS | 0.33% of 330,000 active | IRE1-XBP1 UPR activation; percent of tunicamycin response, DMSO as zero | activation, % at 20 µM | AID 463104, 2010;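 active = versus positive control, 20 µM dose yields 30% or more activation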;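 note: 100% = tunicamycin at 10 µg/mL and 0% = DMSO only wells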
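Test system: CHO-XBP1 luciferase reporter cells | Buffer or medium: Serum-containing F12 medium, 10% FBS | Schedule: 6 h compound exposure at 37 °C, 5% CO2 | Detection: Steady-Glo luciferase glow luminescence, 10 min after reagent addition | Read-out basis: Activation, % of tunicamycin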
CHOP inh conf – retest of CHOP induction inhibitors, confirmation, cell-based; 45% of 2,100 active; inhibition, % at 10 µM; CHO-CHOP promoter luciferase reporter, tunicamycin-induced, luminescence; shares compounds with CHOP inh;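 active = mean of three repeat readings of reporter signal inhibition above a set limit, cut at about 70% in these data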;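 note: 0% = tunicamycin plus vehicle and 100% = wells lacking tunicamycin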
* hit, by the source's call.

COC(=O)c1ccc(OCC(O)CN2CCN(CC(O)COc3ccc(C(=O)OC)cc3)CC2)cc1 (stereo not given) was read as hiPSC survival -1, H9c2 protect -4, CHOP UPR activ -3 and XBP1 UPR activ -1.
`CCCC(=O)N1CCC1(C)C(=O)NS(=O)(=O)c1cccs1` (stereo not given) gave hiPSC survival 11 and H9c2 protect 6.
O=C(Cc1ccccc1)Nc1cccc(-c2nc3ncccc3o2)c1 was read as hiPSC survival -1, H9c2 protect 6, CHOP UPR activ 1, CHOP inh 37 and XBP1 UPR activ 0.
CCOc1ccccc1NC(=O)CCSc1nc2n[nH]c(C)c2c(=N)n1-c1ccccc1Cl was read as hiPSC survival -2, H9c2 protect 20, CHOP UPR activ 7, CHOP inh 101*, XBP1 UPR activ 110* and CHOP inh conf 10.
For Nc1nnnn1/N=C/c1cccc(OCc2ccccc2Cl)c1 the results were hiPSC survival 2, H9c2 protect -2, CHOP UPR activ 5, CHOP inh 104*, XBP1 UPR activ 0 and CHOP inh conf 51.
For COc1cc(CSc2nc(-c3ccccc3)cc(=O)[nH]2)cc(OC)c1 the results were hiPSC survival 0, H9c2 protect 0, CHOP UPR activ 2 and XBP1 UPR activ -2.
`CN1C(=O)N(CC(=O)c2ccc3c(c2)OCO3)C(=O)C12CCCCC2` gave hiPSC survival 2 and H9c2 protect 5.
For CS(=O)(=O)c1ccc2nc(NC(=O)c3ccc(NS(=O)(=O)c4ccc(F)c(F)c4)cc3)sc2c1 the results were hiPSC survival -1, H9c2 protect -3, CHOP UPR activ 1, CHOP inh 7 and XBP1 UPR activ -1.
COc1ccc(C(=O)C(=NNc2ccccc2)c2ccc(OC)cc2)cc1 was read as hiPSC survival 5 and H9c2 protect -6.
Screening CCCNC(=O)CSCc1nc(-c2ccc(SC)cc2)oc1C returned hiPSC survival 2, H9c2 protect 6, CHOP UPR activ -5, CHOP inh 40 and XBP1 UPR activ -2.
`c1ccc2c(c1)ncn2-c1ccc(-c2ccnc(-c3ccncc3)n2)cc1` gave hiPSC survival 2, H9c2 protect 16, CHOP UPR activ -1, CHOP inh 99*, XBP1 UPR activ 1 and CHOP inh conf 6.
Screening Cc1nn(Cc2ccc(Cl)cc2)c(C)c1NC(=O)c1cc(-c2ccc3c(c2)OCO3)on1 returned hiPSC survival -1, H9c2 protect -13, CHOP UPR activ 0, CHOP inh 102*, XBP1 UPR activ -3 and CHOP inh conf 62.
CCOC(=O)Cc1nnc2c(Nc3ccc(Cl)cc3)nc3nonc3n12 was read as hiPSC survival 10, H9c2 protect -29, CHOP UPR activ 1, CHOP inh 105*, XBP1 UPR activ 0 and CHOP inh conf 61.
CC(NC(=O)c1ccc(NC2=NC3CS(=O)(=O)CC3S2)cc1)c1ccccc1 (stereo not given) was read as hiPSC survival 0, H9c2 protect -3, CHOP UPR activ 2 and XBP1 UPR activ -4.
For Cc1ccc(CN2C(=O)N/C(=C/c3ccc4c(c3)n(C)c(=O)n4C)C2=O)cc1 the results were CHOP UPR activ 0, CHOP inh 106*, XBP1 UPR activ 3 and CHOP inh conf 55.
`COc1cc2[nH]c(=O)n(CCC(=O)N3CCN(c4cc(Cl)ccc4C)CC3)c(=O)c2cc1OC` gave hiPSC survival 2, H9c2 protect 14, CHOP UPR activ 2, CHOP inh 104*, XBP1 UPR activ 2 and CHOP inh conf 56.
`FC(F)(F)c1cccc(NC(=S)N2CCN(c3cccc(C(F)(F)F)c3)CC2)c1` gave hiPSC survival 4, H9c2 protect -26, CHOP UPR activ -1, CHOP inh 107*, XBP1 UPR activ -1 and CHOP inh conf 116*.
For O=C(O)CCn1c(SCCOc2ccccc2F)nc2ccccc21 the results were hiPSC survival 2, H9c2 protect -5, CHOP UPR activ -1 and XBP1 UPR activ -2.
`COC(=O)/C=C1\OC(c2ccccc2)=CC1=O` gave CHOP UPR activ 3, CHOP inh 108*, XBP1 UPR activ 3 and CHOP inh conf -53.
CC(=O)N1N=C(c2cccs2)CC1c1cc2cc(C)ccc2nc1Cl (stereo not given) was read as hiPSC survival 1, H9c2 protect 5, CHOP UPR activ -2, CHOP inh 106*, XBP1 UPR activ 12 and CHOP inh conf -55.
For CC(C)(C)c1ccc(OCC(=O)NNC(=S)NC(=O)c2ccco2)c(Br)c1 the results were hiPSC survival -1, H9c2 protect 46, CHOP UPR activ -1 and XBP1 UPR activ -1.
O=C1NN(c2ccccc2)C(=O)/C1=C/c1ccc(-c2ccc(Cl)c(C(=O)O)c2)o1 was read as hiPSC survival 2, H9c2 protect -2 and CHOP inh 25.
CCCCC1=CC2=C(c3ccco3)C(=O)C(C)(OC(=O)c3ccc(OC)cc3)C(=O)C2=CN1c1ccccc1 (stereo not given) was read as hiPSC survival 0, H9c2 protect -3, CHOP UPR activ 1, CHOP inh 104*, XBP1 UPR activ -1 and CHOP inh conf -64.
For O=c1[nH]c2cc3c(cc2cc1C(c1nnnn1Cc1ccccc1)N1CCCCCC1)OCCO3 (stereo not given) the results were hiPSC survival 1, H9c2 protect 17, CHOP UPR activ 1, CHOP inh 101*, XBP1 UPR activ 1 and CHOP inh conf 29.
O=C1C2C3C=CC(CC3)C2C(=O)N1/N=C/c1ccc(O)cc1 (stereo not given) was read as hiPSC survival -2, H9c2 protect -8, CHOP UPR activ 0, CHOP inh 30 and XBP1 UPR activ -1.
Screening COc1c(C(=O)Nc2ccc3[nH]c(=O)[nH]c3c2)cc2ccccc2c1Br returned hiPSC survival 2, H9c2 protect -7, CHOP UPR activ -1, CHOP inh 100*, XBP1 UPR activ -3 and CHOP inh conf -15.
Screening O=C(NC1CCCCC1)OC1CC2CC1[C@H]1CCCCN1C2=O (stereo not given in full) returned hiPSC survival 0.
For FC(F)(F)c1cc(-c2cccs2)nc(-n2cc(Br)cn2)n1 the results were hiPSC survival -1, H9c2 protect 2, CHOP UPR activ -1, CHOP inh 97*, XBP1 UPR activ 1 and CHOP inh conf 73*.
For CCc1c(O)nc(SCC(=O)Nc2nc3ccccc3s2)n(C2CCCCC2)c1=O the results were hiPSC survival -1, H9c2 protect -3, CHOP UPR activ 2, CHOP inh -12 and XBP1 UPR activ 3.
CC(=O)Nc1ccc(S(=O)(=O)Nc2ccc(Cc3ccncc3)cc2)cc1 was read as hiPSC survival 0, H9c2 protect -12, CHOP UPR activ 1 and XBP1 UPR activ 4.
